Activity calls are given as the source filed them.
Tests used:
HEK293 [1] = assay: Inhibition of rabbit recombinant Cav2.2/rat recombinant Cavbeta3/Cavalpha2delta-1 expressed in HEK-293 cell assessed as hyperpolarizing shift in half-inactivation potential at 500 uM after 3 hrs by whole cell patch clamp technique; type: cell-based; conditions: in the assay text read “depolarizing” for “hyperpolarizing”
How it was run: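 Transiently transfected CaV2.2α1/β3/α2δ-1 HEK-293 cells were treated 3 h with 500 µM in culture medium. Whole-cell recording at 22–24 °C. 2 s prepulses of various amplitudes from Vh −80 mV, then test pulses to +20 mV. Steady-state inactivation was fitted with a Boltzmann equation to give V½ and slope; n = 4–6.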

HEK293 [2] = assay: Inhibition of rabbit recombinant Cav2.2/rat recombinant Cavbeta3/Cavalpha2delta-1 expressed in HEK-293 cell assessed as decrease in inward current at 500 uM at voltages from -20 to +30 mV after 3 hrs by whole-cell patch clamp technique; type: cell-based
How it was run: (§1)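 HEK-293 cells were transiently co-transfected (lipofection) with CaV subunit cDNAs plus a GFP plasmid. Cells were split at ~10% confluence 2 days later and GFP-positive cells recorded ~4 h after. Cells were preincubated 1–3 h in medium with 500 µM compound (water stock). Whole-cell Ba²⁺ currents were recorded at 22–24 °C with CsCl/EGTA/MgATP pipette solution, pH 7.1, P/4 leak subtraction, normalized to Cm, within 15 min of break-in. Pulses were 140 ms from Vh −80 mV. Student's t-test.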

Rattus norvegicus [3] = species: Rattus norvegicus; assay: Toxicity in Sprague-Dawley rat spinal nerve ligation-induced neuropathic pain model assessed as reduction of stepping at 10 to 300 ug, it; type: organism-based; conditions: in vivo, icv_or_intrathecal
HEK293 [4] = assay: Inhibition of rabbit recombinant Cav2.2/rat recombinant Cavbeta3/Cavalpha2delta-1 expressed in HEK-293 cell assessed as current density at 500 uM at holding potential of -80 mV after 1 to 2 hrs by whole-cell patch clamp technique; type: cell-based; how it was run: as §1
[5] = target: Voltage-dependent T-type calcium channel subunit alpha-1G (Homo sapiens) (UniProt O43497); assay: Inhibition of human recombinant Cav3.1 expressed in HEK-293 cell assessed as current density at 500 uM after 3 hrs by whole cell patch clamp technique; type: cell-based; conditions: HEK293
Chain of Voltage-dependent T-type calcium channel subunit alpha-1G (Homo sapiens) (O43497 whole entry): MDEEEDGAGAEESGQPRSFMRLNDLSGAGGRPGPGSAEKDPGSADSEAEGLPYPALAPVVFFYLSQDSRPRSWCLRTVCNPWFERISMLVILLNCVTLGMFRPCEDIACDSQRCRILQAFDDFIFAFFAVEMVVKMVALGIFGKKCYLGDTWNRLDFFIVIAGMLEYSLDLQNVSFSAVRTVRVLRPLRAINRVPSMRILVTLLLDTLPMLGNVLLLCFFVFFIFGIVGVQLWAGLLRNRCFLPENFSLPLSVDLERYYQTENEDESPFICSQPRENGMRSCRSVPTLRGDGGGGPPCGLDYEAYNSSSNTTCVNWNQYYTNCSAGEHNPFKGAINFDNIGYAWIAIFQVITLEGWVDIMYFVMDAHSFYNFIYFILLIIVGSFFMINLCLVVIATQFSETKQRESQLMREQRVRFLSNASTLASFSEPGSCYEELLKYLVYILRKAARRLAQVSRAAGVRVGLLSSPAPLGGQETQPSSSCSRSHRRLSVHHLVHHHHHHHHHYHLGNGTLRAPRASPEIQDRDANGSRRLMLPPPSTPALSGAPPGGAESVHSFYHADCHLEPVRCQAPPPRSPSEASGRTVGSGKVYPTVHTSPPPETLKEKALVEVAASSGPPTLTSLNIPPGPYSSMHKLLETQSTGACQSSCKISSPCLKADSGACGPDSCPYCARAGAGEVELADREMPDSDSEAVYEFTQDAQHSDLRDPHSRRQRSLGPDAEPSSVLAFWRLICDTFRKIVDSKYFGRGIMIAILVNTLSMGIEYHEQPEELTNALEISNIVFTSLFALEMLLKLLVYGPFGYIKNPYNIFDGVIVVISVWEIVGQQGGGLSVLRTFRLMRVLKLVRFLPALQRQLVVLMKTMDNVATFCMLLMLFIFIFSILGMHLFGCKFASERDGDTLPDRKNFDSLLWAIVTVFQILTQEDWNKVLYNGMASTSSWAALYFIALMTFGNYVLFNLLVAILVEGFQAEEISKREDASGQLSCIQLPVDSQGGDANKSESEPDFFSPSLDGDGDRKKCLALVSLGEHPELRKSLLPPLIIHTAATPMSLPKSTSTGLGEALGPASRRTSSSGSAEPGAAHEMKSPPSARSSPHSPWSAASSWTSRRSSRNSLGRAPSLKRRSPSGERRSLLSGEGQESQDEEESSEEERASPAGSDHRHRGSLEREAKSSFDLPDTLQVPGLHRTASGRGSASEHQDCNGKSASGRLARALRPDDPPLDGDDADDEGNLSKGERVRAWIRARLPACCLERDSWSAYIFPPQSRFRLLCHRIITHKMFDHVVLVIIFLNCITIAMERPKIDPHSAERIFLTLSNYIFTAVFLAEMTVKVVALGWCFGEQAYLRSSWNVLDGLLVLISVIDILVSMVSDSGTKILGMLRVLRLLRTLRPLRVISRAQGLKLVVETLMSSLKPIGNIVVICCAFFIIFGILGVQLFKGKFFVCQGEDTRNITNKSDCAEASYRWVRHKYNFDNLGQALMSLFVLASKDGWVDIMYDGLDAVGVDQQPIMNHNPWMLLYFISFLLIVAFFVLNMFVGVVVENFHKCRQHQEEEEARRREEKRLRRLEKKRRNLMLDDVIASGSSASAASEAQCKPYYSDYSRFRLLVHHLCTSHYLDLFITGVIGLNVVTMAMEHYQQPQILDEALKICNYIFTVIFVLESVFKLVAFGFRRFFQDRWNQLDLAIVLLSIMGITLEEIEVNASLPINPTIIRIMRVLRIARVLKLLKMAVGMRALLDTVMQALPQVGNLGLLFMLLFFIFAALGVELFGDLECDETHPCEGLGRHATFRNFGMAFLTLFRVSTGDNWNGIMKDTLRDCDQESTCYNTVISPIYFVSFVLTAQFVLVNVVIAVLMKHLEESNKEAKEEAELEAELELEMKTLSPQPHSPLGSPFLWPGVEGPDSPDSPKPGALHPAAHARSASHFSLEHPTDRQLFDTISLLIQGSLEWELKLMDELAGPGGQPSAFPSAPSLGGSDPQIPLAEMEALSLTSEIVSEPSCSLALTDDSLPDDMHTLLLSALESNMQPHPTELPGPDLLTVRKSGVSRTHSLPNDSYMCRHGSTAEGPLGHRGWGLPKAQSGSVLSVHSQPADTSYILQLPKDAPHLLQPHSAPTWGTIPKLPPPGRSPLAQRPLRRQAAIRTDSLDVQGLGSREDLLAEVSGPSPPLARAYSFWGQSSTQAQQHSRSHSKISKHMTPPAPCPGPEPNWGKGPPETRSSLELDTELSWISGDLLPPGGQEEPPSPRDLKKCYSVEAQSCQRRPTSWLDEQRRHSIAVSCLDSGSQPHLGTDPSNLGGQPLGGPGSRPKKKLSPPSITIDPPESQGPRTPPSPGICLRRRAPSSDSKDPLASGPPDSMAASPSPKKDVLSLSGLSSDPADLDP
How it was run: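 HEK-293 cells stably expressing CaV3.1a (no auxiliary subunits) were re-seeded on poly-L-lysine coverslips and recorded ~4 h later. Cells were incubated 3 h with 500 µM. Whole-cell current–voltage relationships were recorded at 22–24 °C, normalized to Cm; n = 5–6.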

HEK293 [6] = assay: Inhibition of rabbit recombinant Cav2.2/rat recombinant Cavbeta3/Cavalpha2delta-1 expressed in HEK-293 cell assessed as decrease in current density at 500 uM at holding potential of -80 mV after 3 hrs by whole-cell patch clamp technique; type: cell-based; how it was run: as §1
HEK293 [7] = assay: Inhibition of rabbit recombinant Cav2.2/rat recombinant Cavbeta3/Cavalpha2delta-1 expressed in HEK-293 cell assessed as inhibition of channel current at 500 uM by whole-cell patch clamp technique; type: cell-based; how it was run: as §1
[8] = target: Cav1.3/Cav beta3 complex (Rattus norvegicus) (UniProt P27732+P54287); assay: Inhibition of rat recombinant Cav1.3/Cavbeta3 expressed in HEK-293 cell assessed as current density at 500 uM after 3 hrs by whole-cell patch clamp technique; type: cell-based; conditions: HEK293
How it was run: (§2)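 Rat CaV1.3α1 (pcDNA6/His) was transiently co-transfected with β3, with or without α2δ-1, plus GFP into HEK-293 cells. Cells were incubated 3 h with 500 µM, then whole-cell Ba²⁺ current–voltage relationships were recorded at 22–24 °C, normalized to membrane capacitance. n = 9 with α2δ-1; n = 5–7 without.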

Rattus norvegicus [9] = species: Rattus norvegicus; assay: Toxicity in Sprague-Dawley rat spinal nerve ligation-induced neuropathic pain model assessed as reduction of corneal and pinna reflexes at 10 to 300 ug, it; type: organism-based, Cornea; conditions: in vivo, icv_or_intrathecal
HEK293 [10] = assay: Inhibition of rabbit recombinant Cav2.2/rat recombinant Cavbeta3/Cavalpha2delta-1 expressed in HEK-293 cell assessed as decrease in whole cell Ba2+ current at 500 uM at holding potential of -80 mV up to 3 hrs by whole-cell patch clamp technique; type: cell-based; how it was run: as §1
Rattus norvegicus [11] = assay: Anti-allodynic activity in Sprague-Dawley rat spinal nerve ligation-induced neuropathic pain model assessed as reversal of tactile allodynia at 10 to 300 ug administered intrathecally measured after 2 hrs by von frey filament based paw withdrawal threshold method; type: functional, organism-based
How it was run: (§3)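 Rats 140–160 g, 12/12 h light/dark, food and water ad libitum. Spinal nerve ligation under ketamine/xylazine (45:12 mg/kg i.p.). An intrathecal PE-10 catheter was placed to the lumbar level via the atlantooccipital membrane, followed by 5 d recovery. Rats with motor impairment were excluded. Bolus doses of 10–300 µg/rat were given to allodynic rats, against vehicle. 50% paw withdrawal threshold to von Frey filaments after 30–40 min acclimation on mesh.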

HEK293 [12] = assay: Inhibition of rabbit recombinant Cav2.2/rat recombinant Cavbeta3 expressed in HEK-293 cell assessed as current density at 500 uM after 3 hrs by whole-cell patch clamp technique; type: cell-based; how it was run: as §1
[13] = target: Cav1.3/Cav beta3/Cav alpha2delta complex (Rattus norvegicus) (UniProt P54290+P27732+P54287); assay: Inhibition of rat recombinant Cav1.3/Cavbeta3/Cavalpha2delta-1 expressed in HEK-293 cell assessed as decrease in current density at 500 uM after 3 hrs by whole-cell patch clamp technique; type: cell-based; conditions: HEK293; how it was run: as §2
Rattus norvegicus [14] = assay: Anti-allodynic activity in Sprague-Dawley rat spinal nerve ligation-induced neuropathic pain model assessed as reversal of tactile allodynia at 10 to 300 ug administered intrathecally measured after 1 hr by von frey filament based paw withdrawal threshold method; type: functional, organism-based; how it was run: as §3
Rattus norvegicus [15] = species: Rattus norvegicus; assay: Toxicity in Sprague-Dawley rat spinal nerve ligation-induced neuropathic pain model assessed as reduction of righting at 10 to 300 ug, it; type: organism-based; conditions: in vivo, icv_or_intrathecal
Rattus norvegicus [16] = assay: Anti-allodynic activity in Sprague-Dawley rat spinal nerve ligation-induced neuropathic pain model assessed as tactile allodynia at 10 to 300 ug administered intrathecally measured after 4 hrs by von frey filament based paw withdrawal threshold method; type: functional, organism-based; how it was run: as §3

- inhibition [5]: inactive
- inhibition [8]: inactive
- inhibition [13]: Active
Compound: Cl.NCC1C2CC3CC(C2)CC1(C(=O)O)C3 (stereo unspecified)
- inhibition (HEK293 [1]): Active
- inhibition (HEK293 [2]): Active
- Activity (Rattus norvegicus [3]): Non-toxic
- inhibition (HEK293 [4]): inactive
- inhibition (HEK293 [6]): Active
- inhibition (HEK293 [7]): 30%
- Activity (Rattus norvegicus [9]): Non-toxic
- inhibition (HEK293 [10]): Active
- Activity (Rattus norvegicus [11]): Active
- inhibition (HEK293 [12]): inactive
- Activity (Rattus norvegicus [14]): Active
- Activity (Rattus norvegicus [15]): Non-toxic
- Activity (Rattus norvegicus [16]): inactive
